Screens deposited in PubChem BioAssay by Johns Hopkins Ion Channel Center.
KCNK9 inh – KCNK9 potassium channel inhibitors, primary screen, HEK293 cells, thallium flux. Potassium channel subfamily K member 9 (Homo sapiens), Q9NPC2. FluxOR thallium flux fluorescence; active compounds read low. B-score at 10 µM. actives 1.2% (n = 310,000). AID 488922, 2010;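 active means ratio B-score over 3 SD below the library mean, with starting fluorescence within 5 SD of its mean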;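 further: negative B-score means less thallium flux so channel inhibition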
Target sequence (Q9NPC2 whole entry, looked up): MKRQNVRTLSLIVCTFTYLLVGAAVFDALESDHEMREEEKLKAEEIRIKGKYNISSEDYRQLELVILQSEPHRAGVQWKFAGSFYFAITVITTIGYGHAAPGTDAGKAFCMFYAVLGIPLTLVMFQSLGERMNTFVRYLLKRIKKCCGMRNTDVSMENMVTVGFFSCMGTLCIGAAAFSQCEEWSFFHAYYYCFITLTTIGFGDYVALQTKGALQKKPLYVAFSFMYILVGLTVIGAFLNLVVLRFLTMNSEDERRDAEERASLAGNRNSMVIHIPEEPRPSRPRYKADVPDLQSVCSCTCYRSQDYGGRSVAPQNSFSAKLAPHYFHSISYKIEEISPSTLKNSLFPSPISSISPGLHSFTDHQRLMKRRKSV
KCNK3 inh – human KCNK3 channel inhibitors, primary screen, CHO cells, FluxOR thallium flux, B-score. Potassium channel subfamily K member 3 (Homo sapiens), O14649. FluxOR fluorescence; active compounds read low. B-score at 10 µM. actives 0.84% (n = 340,000). AID 602410, 2012;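 active means B-score under library mean minus 4 SD, starting fluorescence ratio at most library mean plus 5 SD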;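 further: more negative B-score means stronger inhibition of thallium flux through KCNK3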
KCNQ1 act – potentiators or activators of KCNQ1 channel, primary screen, cell-based, thallium flux, high-throughput. Potassium voltage-gated channel subfamily KQT member 1 (Homo sapiens), P51787. CHO-K1 KCNQ1, thallium flux FluxOR fluorescence; active compounds read high. B-score at 10 µM. actives 0.35% (n = 310,000). AID 2648, 2010;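 active means fluorescence ratio B-score, a plate-corrected score, at least three library SD, with initial intensity B-score within 5 SD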
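Medium – assay buffer, equal DMSO in all wells · Material – CHO-K1 cell line with stable KCNQ1 potassium channel expression · Signal – kinetic FluxOR thallium fluorescence, 10-s 1-Hz baseline, 110-s post-stimulus read · Compound – single concentration per compound, DMSO matched to controls · Schedule – 37 °C overnight plating, 90-min dark dye load, 20-min compound pretreatment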
KCNQ1 inh – inhibitors of human KCNQ1 channel, primary screen, cell-based, thallium flux, high-throughput | CHO-K1 KCNQ1, FluxOR thallium flux fluorescence; active compounds read high | Potassium voltage-gated channel subfamily KQT member 1 (Homo sapiens), P51787 | B-score at 10 µM | actives 1.3% (n = 310,000);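 active means compounds whose thallium flux B-score, printed positive for inhibition, exceeds three library SD while starting fluorescence stays within three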;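 further: channel opened by potassium depolarization with thallium stimulus after 20 min compound exposure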
hERG protect – hERG rescue from dofetilide block, primary screen, cell-based, CHO-hERG, FluxOR thallium flux, dofetilide IC70; Voltage-gated inwardly rectifying potassium channel KCNH2 (Homo sapiens), Q12809; dofetilide IC70 present; activation (rescue from dofetilide block), less the hit threshold, % at 10 µM; actives 0.51% (n = 310,000);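 active means activation above the mean of controls blocked by dofetilide plus 5 SD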;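 further: thallium influx through hERG after potassium depolarization seen as dye fluorescence rise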
KCNK9 block conf – KCNK9 potassium channel inhibitors, confirmation, HEK293 cells, thallium flux, duplicate. FluxOR thallium flux fluorescence. actives 43% (n = 4,900). shares compounds with KCNK9 inh. AID 492992, 2010. inhibition, % at 10 µM;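 active means thallium signal inhibited by more than 5 SD of the compound-free buffer control wells, on both duplicate plates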;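 further: 0% = assay buffer control wells without compound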
Kir21 sel – mouse Kir2.1 channel inhibition, confirmation, selectivity assay for KCNK9 modulator project, cell-based, HEK293, thallium flux; shares compounds with KCNK9 inh; Kir2.1 cells, FluxOR thallium flux fluorescence; inhibition, % at 10 µM; actives 4% (n = 4,900);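 active means thallium signal drop more than 5 SD beyond the mean of the no-compound control wells, seen in both duplicate plates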;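 further: signal is fluorescence rise after thallium addition divided by baseline fluorescence; plate controls were assay buffer only for no effect and full block by chlorpromazine control for full effect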
KCNK9 uninduced – thallium flux in non-induced HEK293 cells, confirmation, counter-screen for KCNK9 inhibitor project, cell-based, second counter screen, non-induced KCNK9-HEK293; shares compounds with KCNK9 inh; FluxOR thallium flux; inhibition, % at 10 µM; actives 40% (n = 4,900); AID 492997, 2010;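 active means thallium signal drop beyond 5 SD of the untreated control mean, on both duplicate plates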;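 further: plate controls were buffer only IC0 wells for no effect and SID17386958 at its maximal inhibitory level for full effect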
* hit, by the source's call; i = inactive; nt = no result shown. Rows were chosen to be rich in hits. Some 3.1% of all compounds tested hit in one or more screens of this group.

SMILES | KCNK9 inh | KCNK3 inh | KCNQ1 act | KCNQ1 inh | hERG protect | KCNK9 block conf | Kir21 sel | KCNK9 uninduced
CCc1nnc(NS(=O)(=O)c2ccc(NCc3cc(Br)ccc3O)cc2)s1 | i | i | i | i | -16 | i | i | i
COc1cc(CN2CCN(Cc3ccc(C(F)(F)F)cc3)CC2)cc(OC)c1OC | i | i | i | i | -5 | i | i | i
CCC1CCCCN1C(=O)CSc1nc2ccsc2c(=O)n1Cc1ccccc1 (centres undefined) | i | i | i | i | -23 | i | i | i
CCC(c1nnnn1Cc1ccco1)N(CCc1ccccc1)Cc1cc2cc(C)ccc2[nH]c1=O (centres undefined) | i | i | i | i | -7 | nt | nt | nt
Cc1cccc(NC(=S)NC(=O)C(c2ccccc2)c2ccccc2)n1 | i | i | i | i | -6 | nt | nt | nt
COc1ccc(OCc2nn[nH]n2)cc1 | i | i | i | i | -11 | nt | nt | nt
Cc1ccc(CSc2sc(C(=O)c3ccccc3)c(N)c2C#N)cc1 | -9* | i | i | i | -6 | 36%* | i | 42%*
Cc1sc2ncnc(NCC3COc4ccccc4O3)c2c1C (centres undefined) | i | i | i | i | -21 | nt | nt | nt
Cc1ccccc1C(=O)OCCN(C)Cc1ccccc1 | i | i | i | i | -12 | nt | nt | nt
CC[C@@H]1CC=C[C@H]2[C@H]1C(=O)N(Cc1ccccc1)[C@H]2c1ccc(C(F)(F)F)cc1 | -8.5* | i | i | i | -13 | 50%* | i | 48%*
Cc1c(C(=O)Nc2ccc3c(c2)OCO3)oc2ccccc12 | -15* | i | i | i | -12 | 62%* | i | 33%*
O=C(OC1CCCCC1=O)c1cc(Cl)ccc1[N+](=O)[O-] (centres undefined) | i | i | i | i | -5 | nt | nt | nt
COc1ccc(NC(=O)CC2CCCC2)cc1S(=O)(=O)N1CCCCC1 | i | i | i | i | -6 | nt | nt | nt
N#C/C(=C\c1ccc(Cl)cc1)C(=O)Nc1cccnc1 | i | i | i | i | -12 | nt | nt | nt
CN1C(C(=O)Nc2ccc(C(=O)O)cc2)=C(O)c2ccccc2S1(=O)=O | nt | i | nt | nt | nt | nt | nt | nt
CC1CC(C)(C)NC(=S)N1CCC(=O)N1CCc2ccccc21 (centres undefined) | i | i | i | i | -7 | nt | nt | nt
O=C(c1ccc(S(=O)(=O)N2CCCCCC2)cc1)N1CCN(c2ccccc2)CC1 | i | i | i | i | -4 | nt | nt | nt
CCCCN(C(=O)c1c(CC)noc1C)c1c(N)n(CCC)c(=O)[nH]c1=O | i | i | i | i | -10 | nt | nt | nt
CC1COC(Cn2c3ccccc3c3ccccc32)O1 (centres undefined) | i | i | i | i | -8 | nt | nt | nt
COc1ccc(Br)cc1[C@H]1[C@@H]2C=CCC[C@@]2(C)C(=O)N1Cc1ccccc1 | -15* | i | i | i | -11 | 66%* | i | 49%*
O=C(NCCN1CCN(c2cccc(Cl)c2)CC1)Nc1ccccc1 | i | i | i | i | -10 | nt | nt | nt
COc1ccc(C(c2nnnn2Cc2ccccc2)N2CCN(c3nc4ccccc4s3)CC2)cc1OC (centres undefined) | -8.7* | i | i | i | -10 | i | i | i
Cc1cc(C)n(CCc2nc(-c3ccc(F)cc3)cs2)n1 | i | i | i | i | -11 | nt | nt | nt
COc1ccc(/C=C/C(=O)NCCSCc2ccco2)cc1OC | i | i | i | i | -8 | nt | nt | nt
Nc1nc(-c2ccccc2)ns1 | nt | i | nt | nt | nt | nt | nt | nt
SMILES | KCNK9 inh | KCNK3 inh | KCNQ1 act | KCNQ1 inh | hERG protect | KCNK9 block conf | Kir21 sel | KCNK9 uninduced
COc1cccc(OC)c1C(=O)OCC(=O)N1CCC(Cc2ccccc2)CC1 | nt | i | nt | nt | nt | nt | nt | nt
CC(=O)NC12CC3CC(C1)CC(C(=O)N1CCN(S(=O)(=O)c4ccccc4C#N)CC1)(C3)C2 | nt | i | nt | nt | nt | nt | nt | nt
COc1ccc(/C(N)=N/OC(=O)C2CCCCC2)cc1 | i | i | i | i | -11 | nt | nt | nt
COc1cc(C(=O)OCC(=O)N2CCC(Cc3ccccc3)CC2)cc(OC)c1OC | i | i | i | i | -6 | i | i | i
COc1ccc([N+](=O)[O-])cc1NC(=O)C(C)Sc1ccccc1 (centres undefined) | i | i | i | i | -6 | nt | nt | nt
CC(C)(C)NC(=S)NC(=O)C12CCC3CC(CC(C3)C1)C2 | i | i | i | i | -2 | i | i | i
NC(=O)C1CCN(CC(=O)N2N=CCC2c2ccccc2)CC1 (centres undefined) | -8.9* | i | i | i | -7 | i | i | i
Cc1cc2ccccn2c1C(=O)c1ccc([N+](=O)[O-])cc1[N+](=O)[O-] | i | i | i | i | -5 | nt | nt | nt
Cc1ccc(-c2csc3ncn(CC(N)=O)c(=O)c23)cc1C | i | i | i | i | -2 | nt | nt | nt
Cc1ccccc1NC1=C(C(=O)c2ccccc2)N(C)S(=O)(=O)c2ccccc21 | -12* | -9* | i | i | -11 | 32%* | i | 38%*
CCOC(=O)Nc1ccc2c(COC(=O)CNS(=O)(=O)c3cccc(Br)c3)cc(=O)oc2c1 | i | i | i | i | -5 | nt | nt | nt
CC(O)[C@H]1CNC(=O)C(=O)N1CCc1cc(C(F)(F)F)cc(C(F)(F)F)c1 (some centres undefined) | i | i | i | i | -15 | nt | nt | nt
